Experimental data from ChEMBL document CHEMBL4251593, “Nontoxic combretafuranone analogues with high in vitro antibacterial activity” (Eur J Med Chem, 2018).
pIC50: −log10 of the molar value. In brackets after ≈: the same amount, converted by molar mass.

How the values were obtained:
PC-3 [1] = assay: Cytotoxicity against human PC3 cells assessed as reduction in cell viability after 48 hrs by ATPlite-based luminescent assay; conditions: PC-3, 48 h
Summary of the method: (§1)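 Cells were grown […] with 10% FBS, glutamax, NEAA and pen/strep at 37 °C, 5% CO2. Media were DMEM for RPE-1, HepG2 and BJ (BJ plus 10 ng/ml bFGF), F-12K for PC3, and IMDM for K562/HL-60. Cells were seeded at 500 per well and dosed from DMSO at 12 concentrations, 40 µM to 1 nM, in triplicate. After 48 h, intracellular ATP was read by luminescence. ED50 was obtained by variable-slope nonlinear regression.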

MCF7 = assay: Cytotoxicity against human MCF7 cells assessed as reduction in cell viability after 48 hrs by ATPlite-based luminescent assay; conditions: MCF7, 48 h
HepG2 [2] = assay: Induction of apoptosis in human HepG2 cells assessed as caspase 3/7 activity after 24 hrs by caspase-glo luminescent assay; type: cell-based; conditions: HepG2, 24 h
Summary of the method: (§2)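 Cells were seeded at 500 per well in their growth media and exposed to 12 concentrations from 40 µM to 1 nM, delivered from DMSO, in triplicate. After 24 h, caspase-3/7 activity was read by Caspase-Glo luminescence. Data were normalized and ED50 was fitted by variable-slope nonlinear regression.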

HL-60 [3] = assay: Cytotoxicity against human HL60 cells assessed as reduction in cell viability after 48 hrs by ATPlite-based luminescent assay; conditions: HL-60, 48 h; summary of the method: as §1
TERT-RPE1 [4] = assay: Induction of apoptosis in human RPE1 cells assessed as caspase 3/7 activity after 24 hrs by caspase-glo luminescent assay; type: cell-based; conditions: RPE-1, 24 h; summary of the method: as §2
K562 [5] = assay: Cytotoxicity against human K562 cells assessed as reduction in cell viability after 48 hrs by ATPlite-based luminescent assay; conditions: K562, 48 h; summary of the method: as §1
PC-3 [6] = assay: Induction of apoptosis in human PC3 cells assessed as caspase 3/7 activity after 24 hrs by caspase-glo luminescent assay; type: cell-based; conditions: PC-3, 24 h; summary of the method: as §2
HepG2 [7] = assay: Cytotoxicity against human HepG2 cells assessed as reduction in cell viability after 48 hrs by ATPlite-based luminescent assay; conditions: HepG2, 48 h; summary of the method: as §1
K562 [8] = assay: Induction of apoptosis in human K562 cells assessed as caspase 3/7 activity after 24 hrs by caspase-glo luminescent assay; type: cell-based; conditions: K562, 24 h; summary of the method: as §2
BJ = assay: Cytotoxicity against human BJ cells assessed as reduction in cell viability after 48 hrs by ATPlite-based luminescent assay; summary of the method: as §1
TERT-RPE1 [9] = assay: Cytotoxicity against human RPE1 cells assessed as reduction in cell viability after 48 hrs by ATPlite-based luminescent assay; conditions: RPE-1, 48 h; summary of the method: as §1
HL-60 [10] = assay: Induction of apoptosis in human HL60 cells assessed as caspase 3/7 activity after 24 hrs by caspase-glo luminescent assay; type: cell-based; conditions: HL-60, 24 h; summary of the method: as §2
Staphylococcus aureus [11] = assay: Antibacterial activity against methicillin-resistant Staphylococcus aureus HK5996/08 clinical isolate after 48 hrs by microdilution assay; type: functional; conditions: HK5996/08, 48 h
Pseudomonas aeruginosa [12] = assay: Antibacterial activity against Pseudomonas aeruginosa ATCC 9027 after 48 hrs by microdilution assay; type: functional; conditions: ATCC 9027, 48 h
Summary of the method: (§3)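 Broth microdilution in Mueller-Hinton medium buffered to pH 7.4 (±0.2), with DMSO as diluent at no more than 2% final. Compounds were tested as 2-fold serial dilutions from 2000 to 0.488 µmol/l. The inoculum was 0.5 McFarland (1.5×10^8 cfu/ml). Plates were held at 37 °C and read visually at 24 and 48 h. MIC was taken as 95% growth inhibition versus control, determined twice in duplicate.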

Staphylococcus aureus [13] = assay: Antibacterial activity against methicillin-resistant Staphylococcus aureus HK5996/08 clinical isolate after 24 hrs by microdilution assay; type: functional; conditions: HK5996/08, 24 h
Enterococcus sp. [14] = assay: Antibacterial activity against Enterococcus sp. HK14365/08 clinical isolate after 24 hrs by microdilution assay; type: functional; conditions: HK14365/08, 24 h
Escherichia coli [15] = assay: Antibacterial activity against Escherichia coli ATCC 8739 after 48 hrs by microdilution assay; type: functional; conditions: ATCC 8739, 48 h; summary of the method: as §3
Escherichia coli [16] = assay: Antibacterial activity against Escherichia coli ATCC 8739 after 24 hrs by microdilution assay; type: functional; conditions: ATCC 8739, 24 h; summary of the method: as §3
[17] = tested on: Staphylococcus epidermidis; assay: Antibacterial activity against Staphylococcus epidermidis HK6966/08 clinical isolate after 48 hrs by microdilution assay; type: functional; conditions: HK6966/08, 48 h
Klebsiella pneumoniae [18] = assay: Antibacterial activity against Klebsiella pneumoniae HK14368/08 clinical isolate after 24 hrs by microdilution assay; type: functional; conditions: HK14368/08, 24 h
Klebsiella pneumoniae [19] = assay: Antibacterial activity against Klebsiella pneumoniae HK11750/08 clinical isolate after 24 hrs by microdilution assay; type: functional; conditions: HK11750/08, 24 h
Pseudomonas aeruginosa [20] = assay: Antibacterial activity against Pseudomonas aeruginosa ATCC 9027 after 24 hrs by microdilution assay; type: functional; conditions: ATCC 9027, 24 h; summary of the method: as §3
Staphylococcus aureus [21] = assay: Antibacterial activity against Staphylococcus aureus ATCC 6538 after 24 hrs by microdilution assay; type: functional; conditions: ATCC 6538, 24 h
Klebsiella pneumoniae [22] = assay: Antibacterial activity against Klebsiella pneumoniae HK14368/08 clinical isolate after 48 hrs by microdilution assay; type: functional; conditions: HK14368/08, 48 h
Enterococcus sp. [23] = assay: Antibacterial activity against Enterococcus sp. HK14365/08 clinical isolate after 48 hrs by microdilution assay; type: functional; conditions: HK14365/08, 48 h
[24] = tested on: Staphylococcus epidermidis; assay: Antibacterial activity against Staphylococcus epidermidis HK6966/08 clinical isolate after 24 hrs by microdilution assay; type: functional; conditions: HK6966/08, 24 h
Staphylococcus aureus [25] = assay: Antibacterial activity against Staphylococcus aureus ATCC 6538 after 48 hrs by microdilution assay; type: functional; conditions: ATCC 6538, 48 h
Klebsiella pneumoniae [26] = assay: Antibacterial activity against Klebsiella pneumoniae HK11750/08 clinical isolate after 48 hrs by microdilution assay; type: functional; conditions: HK11750/08, 48 h

pIC50 (HepG2 [2]) | pIC50 (PC-3 [6]) | pIC50 (K562 [8]) | pIC50 (HL-60 [10]) | SMILES | pIC50 (PC-3 [1]) | pIC50 (MCF7) | pIC50 (HL-60 [3]) | pIC50 (TERT-RPE1 [4]) | pIC50 (K562 [5]) | pIC50 (HepG2 [7]) | pIC50 (BJ) | pIC50 (TERT-RPE1 [9]) | further results
< 4.40 | < 4.40 | < 4.40 | < 4.40 | COc1cc(C2=C(c3ccc4c(c3)OCO4)C(=O)OC2)cc(OC)c1OC | < 4.40 | < 4.40 | < 4.40 | < 4.40 | < 4.40 | < 4.40 | < 4.40 | < 4.40 | –
< 4.40 | < 4.40 | < 4.40 | 6.27 | Cc1ccc(C2=C(c3ccc(Cl)c(Cl)c3)C(=O)OC2)cc1 | < 4.40 | 4.81 | 6.64 | 5.46 | 6.92 | < 4.40 | < 4.40 | 6.27 | –
< 4.40 | < 4.40 | < 4.40 | < 4.40 | O=C1OCC(c2ccc(O)cc2)=C1c1ccc(Br)cc1 | < 4.40 | < 4.40 | < 4.40 | < 4.40 | < 4.40 | < 4.40 | < 4.40 | < 4.40 | –
< 4.40 | < 4.40 | < 4.40 | < 4.40 | Cc1ccc(C2=C(c3ccccc3Cl)C(=O)OC2)cc1 | < 4.40 | < 4.40 | 5.98 | 4.88 | 6.11 | < 4.40 | < 4.40 | 5.68 | –
< 4.40 | < 4.40 | < 4.40 | 6.36 | Cc1ccc(C2=C(c3ccc(Cl)cc3Cl)C(=O)OC2)cc1 | < 4.40 | 4.62 | 6.57 | 5.00 | 6.72 | < 4.40 | < 4.40 | 6.04 | –

SMILES | pIC50 (HepG2 [2]) | pIC50 (PC-3 [6]) | pIC50 (K562 [8]) | pIC50 (HL-60 [10]) | pIC50 (PC-3 [1]) | pIC50 (MCF7) | pIC50 (HL-60 [3]) | pIC50 (TERT-RPE1 [4]) | pIC50 (K562 [5]) | pIC50 (HepG2 [7]) | pIC50 (BJ) | pIC50 (TERT-RPE1 [9]) | further results
O=C1OCC(c2ccc(C(F)(F)F)cc2)=C1c1ccc(Br)cc1 | < 4.40 | < 4.40 | < 4.40 | < 4.40 | < 4.40 | 5.20 | < 4.40 | < 4.40 | < 4.40 | 4.94 | < 4.40 | 4.78 | MIC95 (Staphylococcus aureus [11]): 62.5 µM (≈ 23.9 µg/mL); MIC95 (Pseudomonas aeruginosa [12]): > 500 µM; MIC95 (Staphylococcus aureus [13]): 62.5 µM (≈ 23.9 µg/mL); MIC95 (Enterococcus sp. [14]): > 500 µM; MIC95 (Escherichia coli [15]): > 500 µM; MIC95 (Escherichia coli [16]): > 500 µM; MIC95 [17]: 125 µM (≈ 47.9 µg/mL); MIC95 (Klebsiella pneumoniae [18]): > 500 µM; MIC95 (Klebsiella pneumoniae [19]): > 500 µM; MIC95 (Pseudomonas aeruginosa [20]): > 500 µM; MIC95 (Staphylococcus aureus [21]): 62.5 µM (≈ 23.9 µg/mL); MIC95 (Klebsiella pneumoniae [22]): > 500 µM; MIC95 (Enterococcus sp. [23]): > 500 µM; MIC95 [24]: 125 µM (≈ 47.9 µg/mL); MIC95 (Staphylococcus aureus [25]): 62.5 µM (≈ 23.9 µg/mL); MIC95 (Klebsiella pneumoniae [26]): > 500 µM
CC[C@@]1(O)C(=O)OCc2c1cc1n(c2=O)Cc2cc3ccccc3nc2-1 [CAMPTOTHECIN] | 5.36 | < 4.40 | 6.15 | 7.15 | 6.40 | 6.47 | 7.70 | 4.57 | 7.05 | 6.37 | < 4.40 | < 4.40 | –
